# PubChem BioAssay AID623983 (Vanderbilt High Throughput Screening Facility, 2012)
# Activity calls are given as the source filed them. How the calls were made is not given here.
# Molecular target: G protein-activated inward rectifier potassium channel 2 (Homo sapiens) + G protein-activated inward rectifier potassium channel 3 (Homo sapiens) (UniProt P48051+Q92806)
# Experiment: activation of GIRK2/3-mediated thallium influx – cell-based, HEK-293 hGIRK2/3, thallium flux, FluoZin-2, concentration-response, dose response (AID 623983)
# Outline: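 Assay system – stable hGIRK2/3 HEK-293 cell line · Probe or stimulus – Tl+ stimulus plus EC20 glutamate · Incubation – FluoZin-2 AM loading ~60 min room temperature, compound 4 min pre-thallium · Detection – thallium flux fluorescence with FluoZin-2, 1 Hz · Read-out – vehicle-subtracted F/F0 slope after thallium, % of 80 mM MPD · Benchmarks – 80 mM MPD reference and vehicle control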
# Chain of G protein-activated inward rectifier potassium channel 2 (Homo sapiens) + G protein-activated inward rectifier potassium channel 3 (Homo sapiens) (P48051 whole entry, looked up): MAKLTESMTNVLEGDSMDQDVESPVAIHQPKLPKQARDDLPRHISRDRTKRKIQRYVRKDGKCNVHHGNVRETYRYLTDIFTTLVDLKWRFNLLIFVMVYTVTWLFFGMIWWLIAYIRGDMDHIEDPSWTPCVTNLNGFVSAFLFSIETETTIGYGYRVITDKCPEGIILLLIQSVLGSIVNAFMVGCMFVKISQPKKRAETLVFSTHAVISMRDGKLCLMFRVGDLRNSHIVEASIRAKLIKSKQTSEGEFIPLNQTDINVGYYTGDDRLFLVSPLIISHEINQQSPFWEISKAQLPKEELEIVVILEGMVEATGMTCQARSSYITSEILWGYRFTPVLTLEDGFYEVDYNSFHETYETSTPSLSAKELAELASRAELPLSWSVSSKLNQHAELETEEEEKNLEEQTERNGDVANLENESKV
# Chain of G protein-activated inward rectifier potassium channel 2 (Homo sapiens) + G protein-activated inward rectifier potassium channel 3 (Homo sapiens) (Q92806 whole entry, looked up): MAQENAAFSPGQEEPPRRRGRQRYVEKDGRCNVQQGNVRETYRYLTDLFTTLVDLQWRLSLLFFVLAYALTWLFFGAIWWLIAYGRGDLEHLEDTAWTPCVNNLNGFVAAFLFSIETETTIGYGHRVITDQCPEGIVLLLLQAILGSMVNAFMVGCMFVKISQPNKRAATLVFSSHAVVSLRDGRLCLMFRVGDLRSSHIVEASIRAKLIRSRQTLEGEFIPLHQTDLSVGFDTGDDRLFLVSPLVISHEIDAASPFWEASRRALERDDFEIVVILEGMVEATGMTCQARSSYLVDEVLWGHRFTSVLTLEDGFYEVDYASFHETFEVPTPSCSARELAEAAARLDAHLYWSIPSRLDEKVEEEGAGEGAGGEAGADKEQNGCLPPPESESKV
smiles,measurement,value
Cc1cc(NC(=O)Nc2ccc(F)c(F)c2)n(-c2ccccc2)n1,outcome,inactive
